Experimental data taken from ChEMBL document CHEMBL1139833, “Synthesis and metabotropic glutamate receptor activity of S-oxidized variants of (-)-4-amino-2-thiabicyclo-[3.1.0]hexane-4,6-dicarboxylate: identification of potent, selective, and orally bioavailable agonists for mGlu2/3 receptors” (J Med Chem, 2007).
pEC50, pKi: −log10 of the molar value. The source made the active and inactive calls. The rule behind the calls is not given here.

Legend:
[1] = molecular target: T1, Metabotropic glutamate receptor 3 (Homo sapiens, UniProt Q14832); experiment: Agonist activity at human mGluR3 assessed as effect on cAMP production in RGT cells; assay type: functional, cell-based
Summary of the method: (§1)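 cAMP second-messenger responses measured in RGT cells. These are non-neuronal AV12-664 cells coexpressing the glutamate transporter GLAST, to minimize glutamate activity, plus the recombinant human receptor (mGlu2, mGlu3 or mGlu8). Agonist EC50 determined.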

[2] = molecular target: T2, Metabotropic glutamate receptor 2 (Homo sapiens, UniProt Q14416); experiment: Displacement of [3H]LY341495 from human recombinant mGluR2 in RGT cells; assay type: cell-based
[3] = molecular target: T1, Metabotropic glutamate receptor 3; experiment: Displacement of [3H]LY341495 from human recombinant mGluR3 in RGT cells; assay type: cell-based
Summary of the method: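 Radioligand binding on membranes carrying recombinant human mGlu2 or mGlu3, displacing the antagonist [3H]LY341495. Ki was calculated from IC50 by the Cheng-Prusoff equation. Values are the mean of at least three separate experiments.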

[4] = molecular target: T2, Metabotropic glutamate receptor 2; experiment: Agonist activity at human mGluR2 assessed as effect on cAMP production in RGT cells; assay type: functional, cell-based; summary of the method: as §1
[5] = molecular target: Metabotropic glutamate receptor 8 (Homo sapiens, UniProt O00222); experiment: Agonist activity at human mGluR8 assessed as effect on cAMP production in RGT cells; assay type: functional, cell-based; summary of the method: as §1
[6] = molecular target: Metabotropic glutamate receptor 1 (Homo sapiens) (UniProt Q13255); experiment: Agonist activity at human mGluR1a assessed as effect on cAMP production in RGT cells upto 100 uM; assay type: functional, cell-based
Summary of the method: (§2)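 Compounds were tested at concentrations up to 100 µM for agonist or antagonist effects. Assays used RGT cells, which are AV12-664 cells coexpressing GLAST and recombinant human mGlu1a, mGlu5a, mGlu4a or mGlu7a.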

[7] = molecular target: Metabotropic glutamate receptor 5 (Homo sapiens) (UniProt P41594); experiment: Agonist activity at human mGluR5a assessed as effect on cAMP production in RGT cells upto 100 uM; assay type: functional, cell-based; summary of the method: as §2
[8] = molecular target: Metabotropic glutamate receptor 4 (Homo sapiens) (UniProt Q14833); experiment: Agonist activity at human mGluR4a assessed as effect on cAMP production in RGT cells upto 100 uM; assay type: functional, cell-based; summary of the method: as §2
[9] = molecular target: Metabotropic glutamate receptor 7 (Homo sapiens) (UniProt Q14831); experiment: Agonist activity at human mGluR7a assessed as effect on cAMP production in RGT cells upto 100 uM; assay type: functional, cell-based; summary of the method: as §2
[10] = molecular target: Metabotropic glutamate receptor 1 (Homo sapiens) (UniProt Q13255); experiment: Antagonist activity against human mGluR1a assessed as effect on cAMP production in RGT cells upto 100 uM; assay type: functional, cell-based; summary of the method: as §2
[11] = molecular target: Metabotropic glutamate receptor 5 (Homo sapiens) (UniProt P41594); experiment: Antagonist activity against human mGluR5a assessed as effect on cAMP production in RGT cells upto 100 uM; assay type: functional, cell-based; summary of the method: as §2
[12] = molecular target: Metabotropic glutamate receptor 4 (Homo sapiens) (UniProt Q14833); experiment: Antagonist activity against human mGluR4a assessed as effect on cAMP production in RGT cells upto 100 uM; assay type: functional, cell-based; summary of the method: as §2
[13] = molecular target: Metabotropic glutamate receptor 7 (Homo sapiens) (UniProt Q14831); experiment: Antagonist activity against human mGluR7a assessed as effect on cAMP production in RGT cells upto 100 uM; assay type: functional, cell-based; summary of the method: as §2
Rattus norvegicus [14] = experiment: Impairment of rotarod performance in Sprague-Dawley rat at 3 mg/kg, po after 2 hrs; assay type: functional, organism-based; set-up: dose 3 mg/kg
Summary of the method: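 Fasted Sprague-Dawley rats were trained on a rotorod at 4 rpm over four trials. Rats holding on for 60 s were retested 30 min before dosing, then given oral drug or vehicle. They were tested again 2 h later for up to 60 s. Read-out is mean seconds on the rod, n=8 per group.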

Rattus norvegicus [15] = experiment: Plasma concentration in Fischer 344 rat at 10 mg/kg, po after 0.5 hrs; assay type: ADME, organism-based; set-up: dose 10 mg/kg, route oral; conditions: in vivo
Summary of the method: (§3)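 Plasma levels in fasted male Fischer 344 rats after a 10 mg/kg oral dose in pH 7 water (NaOH), quantified by positive-ion electrospray LC/MS/MS. Main protocol sampled at 0.08/0.25–24 h, n=3 rats per time point. A variant oral-only arm used n=6 rats with samples at 0.5, 1, 2, 3, 4 and 6 h.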

Rattus norvegicus [16] = experiment: Plasma concentration in Fischer 344 rat at 10 mg/kg, po after 1 hrs; assay type: ADME, organism-based; set-up: dose 10 mg/kg, route oral; conditions: in vivo; summary of the method: as §3
Rattus norvegicus [17] = experiment: Plasma concentration in Fischer 344 rat at 10 mg/kg, po after 2 hrs; assay type: ADME, organism-based; set-up: dose 10 mg/kg, route oral; conditions: in vivo; summary of the method: as §3
Rattus norvegicus [18] = experiment: Plasma concentration in Fischer 344 rat at 10 mg/kg, po after 3 hrs; assay type: ADME, organism-based; set-up: dose 10 mg/kg, route oral; conditions: in vivo; summary of the method: as §3
Rattus norvegicus [19] = experiment: Plasma concentration in Fischer 344 rat at 10 mg/kg, po after 4 hrs; assay type: ADME, organism-based; set-up: dose 10 mg/kg, route oral; conditions: in vivo; summary of the method: as §3
Rattus norvegicus [20] = experiment: Plasma concentration in Fischer 344 rat at 10 mg/kg, po after 6 hrs; assay type: ADME, organism-based; set-up: dose 10 mg/kg, route oral; conditions: in vivo; summary of the method: as §3
[21] = Plasma concentration in Fischer 344 rat at 10 mg/kg, po after 8 hrs; assay type: ADME, organism-based; set-up: dose 10 mg/kg, route oral; summary of the method: as §3
[22] = Plasma concentration in Fischer 344 rat at 10 mg/kg, po after 16 hrs; assay type: ADME, organism-based; set-up: dose 10 mg/kg, route oral; summary of the method: as §3
[23] = Plasma concentration in rat at 10 mg/kg, po after 24 hrs; assay type: ADME, organism-based; set-up: dose 10 mg/kg, route oral; summary of the method: as §3
Rattus norvegicus [24] = experiment: Reduction of PCP-induced ambulations in Sprague-Dawley rat at 3 mg/kg, po; assay type: functional; set-up: scale not given: the % may be the effect or the level left
Summary of the method: (§4)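 Male Sprague-Dawley rats (225-274 g) fasted 12-18 h and habituated 30 min to the test cage. Test drug or vehicle was given orally 2 h before PCP (5 mg/kg s.c.) or 0.9% NaCl. Horizontal photobeam breaks were counted over 60 min, n=8-13 per group.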

Rattus norvegicus [25] = experiment: Reduction of PCP-induced ambulations in Sprague-Dawley rat at 10 mg/kg, po; assay type: functional; set-up: scale not given: the % may be the effect or the level left; summary of the method: as §4
Rattus norvegicus [26] = experiment: Inhibition of PCP-induced ambulations in Sprague-Dawley rat after oral administration; assay type: functional; summary of the method: as §4
[27] = AUC (0-24h) in Fischer 344 rat at 10 mg/kg, iv; assay type: ADME, organism-based; set-up: time < 24 hr, dose 10 mg/kg, route intravenous; conditions: plasma
Summary of the method: (§5)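 Male Fischer 344 rats fasted overnight, food returned 4 h post dose, water ad libitum. Doses were in water brought to pH 7 with NaOH, given i.v. (2.5 or 10 mg/kg) or p.o. (10 mg/kg). Nine rats per dose group, three per time point, with blood taken over 0.08–24 h. Plasma measured by LC/MS/MS.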

Rattus norvegicus [28] = experiment: AUC (0-24h) in Fischer 344 rat at 10 mg/kg, po; assay type: ADME, organism-based, Plasma; set-up: time < 24 hr, dose 10 mg/kg, route oral; conditions: rat, in vivo, 24 h; summary of the method: as §5
Rattus norvegicus [29] = experiment: Cmax in Fischer 344 rat at 10 mg/kg, iv; assay type: ADME, organism-based; set-up: dose 10 mg/kg, route intravenous; conditions: in vivo; summary of the method: as §5
Rattus norvegicus [30] = experiment: Cmax in Fischer 344 rat at 10 mg/kg, po; assay type: ADME, organism-based; set-up: dose 10 mg/kg, route oral; conditions: in vivo; summary of the method: as §5
[31] = Tmax in Fischer 344 rat at 10 mg/kg, iv; assay type: ADME, organism-based; set-up: dose 10 mg/kg, route intravenous; conditions: in vivo; summary of the method: as §5
[32] = Tmax in Fischer 344 rat at 10 mg/kg, po; assay type: ADME, organism-based; set-up: dose 10 mg/kg, route oral; conditions: Fischer 344, rat, in vivo; summary of the method: as §5
[33] = Oral bioavailability in Fischer 344 rat at 10 mg/kg, po; assay type: ADME, organism-based; conditions: in vivo; summary of the method: as §5

T2 sequence (Q14416 whole entry): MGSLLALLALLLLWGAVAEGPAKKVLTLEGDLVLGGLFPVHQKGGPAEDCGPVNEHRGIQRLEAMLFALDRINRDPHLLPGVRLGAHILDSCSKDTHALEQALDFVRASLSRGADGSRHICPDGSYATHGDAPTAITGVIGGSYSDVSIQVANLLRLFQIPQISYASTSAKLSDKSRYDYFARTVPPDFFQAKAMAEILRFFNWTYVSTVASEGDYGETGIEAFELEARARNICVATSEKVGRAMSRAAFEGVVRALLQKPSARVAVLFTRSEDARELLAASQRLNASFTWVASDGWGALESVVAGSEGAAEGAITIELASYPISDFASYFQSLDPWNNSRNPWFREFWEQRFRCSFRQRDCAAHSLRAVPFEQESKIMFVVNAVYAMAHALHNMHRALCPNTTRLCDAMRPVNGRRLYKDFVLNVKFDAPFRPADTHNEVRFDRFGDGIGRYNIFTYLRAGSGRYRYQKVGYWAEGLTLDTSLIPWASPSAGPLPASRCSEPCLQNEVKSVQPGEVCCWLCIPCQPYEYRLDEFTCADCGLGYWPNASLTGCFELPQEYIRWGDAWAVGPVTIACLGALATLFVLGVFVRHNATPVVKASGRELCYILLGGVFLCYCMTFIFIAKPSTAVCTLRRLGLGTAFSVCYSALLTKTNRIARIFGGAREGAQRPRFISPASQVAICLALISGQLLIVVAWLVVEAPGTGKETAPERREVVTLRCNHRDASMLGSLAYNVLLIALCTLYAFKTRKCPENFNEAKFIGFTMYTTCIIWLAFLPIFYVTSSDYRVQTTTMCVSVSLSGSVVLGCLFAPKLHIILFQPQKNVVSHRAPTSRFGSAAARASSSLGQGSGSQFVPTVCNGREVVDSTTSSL
T1 sequence (Q14832 whole entry): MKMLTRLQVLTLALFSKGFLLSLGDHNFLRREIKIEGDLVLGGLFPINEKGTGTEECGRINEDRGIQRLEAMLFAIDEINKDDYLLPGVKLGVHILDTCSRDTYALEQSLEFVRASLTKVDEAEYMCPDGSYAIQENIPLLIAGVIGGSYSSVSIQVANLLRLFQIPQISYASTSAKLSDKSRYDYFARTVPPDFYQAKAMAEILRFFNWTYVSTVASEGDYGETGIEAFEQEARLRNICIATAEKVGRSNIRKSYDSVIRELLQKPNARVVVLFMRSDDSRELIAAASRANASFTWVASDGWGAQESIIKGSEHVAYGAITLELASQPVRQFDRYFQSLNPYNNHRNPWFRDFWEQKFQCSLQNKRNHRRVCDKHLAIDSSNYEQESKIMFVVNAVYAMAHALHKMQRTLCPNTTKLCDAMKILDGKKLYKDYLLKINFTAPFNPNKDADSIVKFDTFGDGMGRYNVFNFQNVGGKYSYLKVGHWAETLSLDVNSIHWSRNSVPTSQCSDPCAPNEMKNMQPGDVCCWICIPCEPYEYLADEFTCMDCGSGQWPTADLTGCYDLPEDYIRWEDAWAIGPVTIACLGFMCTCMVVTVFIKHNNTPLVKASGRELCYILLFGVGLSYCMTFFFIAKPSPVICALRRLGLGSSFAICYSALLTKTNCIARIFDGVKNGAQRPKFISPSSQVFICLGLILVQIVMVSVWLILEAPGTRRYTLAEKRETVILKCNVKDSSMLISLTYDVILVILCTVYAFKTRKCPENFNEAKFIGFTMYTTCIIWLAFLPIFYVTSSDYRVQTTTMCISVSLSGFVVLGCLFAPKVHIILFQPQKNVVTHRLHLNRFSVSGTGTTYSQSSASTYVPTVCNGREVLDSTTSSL
Metabotropic glutamate receptor 1 (Homo sapiens), sequence (Q13255 19-1194 limits assumed): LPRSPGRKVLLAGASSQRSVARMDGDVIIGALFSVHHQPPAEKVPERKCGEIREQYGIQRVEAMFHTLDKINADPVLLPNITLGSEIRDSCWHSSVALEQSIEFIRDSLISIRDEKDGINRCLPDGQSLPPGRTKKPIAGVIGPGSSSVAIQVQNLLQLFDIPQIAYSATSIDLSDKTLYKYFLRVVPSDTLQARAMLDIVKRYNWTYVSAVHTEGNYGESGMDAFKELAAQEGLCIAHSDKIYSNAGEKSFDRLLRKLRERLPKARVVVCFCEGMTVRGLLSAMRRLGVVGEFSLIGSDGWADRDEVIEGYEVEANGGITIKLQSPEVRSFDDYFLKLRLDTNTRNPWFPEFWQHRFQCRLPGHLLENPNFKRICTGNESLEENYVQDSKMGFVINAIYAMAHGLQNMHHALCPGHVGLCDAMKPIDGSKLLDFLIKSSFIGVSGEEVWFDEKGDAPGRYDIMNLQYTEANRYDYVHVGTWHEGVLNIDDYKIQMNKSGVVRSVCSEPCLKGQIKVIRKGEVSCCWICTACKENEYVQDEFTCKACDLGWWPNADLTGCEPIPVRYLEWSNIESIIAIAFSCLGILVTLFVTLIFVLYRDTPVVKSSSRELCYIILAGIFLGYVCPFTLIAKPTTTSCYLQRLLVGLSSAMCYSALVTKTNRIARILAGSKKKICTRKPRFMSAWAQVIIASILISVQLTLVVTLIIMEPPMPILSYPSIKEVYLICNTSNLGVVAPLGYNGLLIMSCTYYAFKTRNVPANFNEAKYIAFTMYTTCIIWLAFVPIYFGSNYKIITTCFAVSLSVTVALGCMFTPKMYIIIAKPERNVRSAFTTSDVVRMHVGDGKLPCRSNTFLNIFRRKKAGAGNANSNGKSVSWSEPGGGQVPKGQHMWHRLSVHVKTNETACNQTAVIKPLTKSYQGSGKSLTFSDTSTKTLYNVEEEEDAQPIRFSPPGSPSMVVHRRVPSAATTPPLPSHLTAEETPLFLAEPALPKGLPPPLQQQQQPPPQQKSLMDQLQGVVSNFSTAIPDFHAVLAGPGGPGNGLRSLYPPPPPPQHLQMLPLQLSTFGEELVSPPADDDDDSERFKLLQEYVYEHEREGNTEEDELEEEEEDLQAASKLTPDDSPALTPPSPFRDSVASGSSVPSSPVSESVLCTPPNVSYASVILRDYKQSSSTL
Metabotropic glutamate receptor 5 (Homo sapiens), sequence (P41594 21-1212 limits assumed): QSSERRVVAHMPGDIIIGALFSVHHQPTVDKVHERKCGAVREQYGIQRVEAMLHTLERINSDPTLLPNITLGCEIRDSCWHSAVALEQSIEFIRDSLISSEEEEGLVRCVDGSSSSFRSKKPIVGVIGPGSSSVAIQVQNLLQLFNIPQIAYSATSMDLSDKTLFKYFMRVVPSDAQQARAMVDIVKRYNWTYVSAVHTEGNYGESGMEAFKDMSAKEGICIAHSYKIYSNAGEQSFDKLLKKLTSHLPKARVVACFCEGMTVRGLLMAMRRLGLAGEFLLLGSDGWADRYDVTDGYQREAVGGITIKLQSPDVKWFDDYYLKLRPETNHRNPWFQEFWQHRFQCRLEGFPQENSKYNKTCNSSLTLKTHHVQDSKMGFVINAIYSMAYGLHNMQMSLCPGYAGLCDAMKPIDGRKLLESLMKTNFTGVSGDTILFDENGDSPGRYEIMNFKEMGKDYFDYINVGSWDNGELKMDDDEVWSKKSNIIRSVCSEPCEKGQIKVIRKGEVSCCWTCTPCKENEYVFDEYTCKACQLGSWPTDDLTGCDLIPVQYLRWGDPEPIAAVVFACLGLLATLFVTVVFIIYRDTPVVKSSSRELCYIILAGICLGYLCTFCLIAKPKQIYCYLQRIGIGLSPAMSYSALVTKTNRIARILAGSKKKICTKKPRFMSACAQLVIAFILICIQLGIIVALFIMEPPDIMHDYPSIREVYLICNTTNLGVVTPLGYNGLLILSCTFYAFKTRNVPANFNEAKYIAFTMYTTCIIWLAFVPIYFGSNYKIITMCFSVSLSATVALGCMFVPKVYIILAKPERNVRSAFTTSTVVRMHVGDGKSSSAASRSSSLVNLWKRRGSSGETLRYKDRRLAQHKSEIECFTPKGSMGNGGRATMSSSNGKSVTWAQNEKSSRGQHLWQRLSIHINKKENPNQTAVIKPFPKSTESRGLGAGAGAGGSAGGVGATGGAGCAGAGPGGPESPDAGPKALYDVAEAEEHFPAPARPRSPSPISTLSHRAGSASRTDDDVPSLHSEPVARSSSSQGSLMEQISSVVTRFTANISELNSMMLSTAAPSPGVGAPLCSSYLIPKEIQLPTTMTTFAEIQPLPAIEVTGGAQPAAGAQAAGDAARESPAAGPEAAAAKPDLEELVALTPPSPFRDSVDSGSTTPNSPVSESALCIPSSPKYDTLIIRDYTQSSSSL
Metabotropic glutamate receptor 7 (Homo sapiens), sequence (Q14831 whole entry): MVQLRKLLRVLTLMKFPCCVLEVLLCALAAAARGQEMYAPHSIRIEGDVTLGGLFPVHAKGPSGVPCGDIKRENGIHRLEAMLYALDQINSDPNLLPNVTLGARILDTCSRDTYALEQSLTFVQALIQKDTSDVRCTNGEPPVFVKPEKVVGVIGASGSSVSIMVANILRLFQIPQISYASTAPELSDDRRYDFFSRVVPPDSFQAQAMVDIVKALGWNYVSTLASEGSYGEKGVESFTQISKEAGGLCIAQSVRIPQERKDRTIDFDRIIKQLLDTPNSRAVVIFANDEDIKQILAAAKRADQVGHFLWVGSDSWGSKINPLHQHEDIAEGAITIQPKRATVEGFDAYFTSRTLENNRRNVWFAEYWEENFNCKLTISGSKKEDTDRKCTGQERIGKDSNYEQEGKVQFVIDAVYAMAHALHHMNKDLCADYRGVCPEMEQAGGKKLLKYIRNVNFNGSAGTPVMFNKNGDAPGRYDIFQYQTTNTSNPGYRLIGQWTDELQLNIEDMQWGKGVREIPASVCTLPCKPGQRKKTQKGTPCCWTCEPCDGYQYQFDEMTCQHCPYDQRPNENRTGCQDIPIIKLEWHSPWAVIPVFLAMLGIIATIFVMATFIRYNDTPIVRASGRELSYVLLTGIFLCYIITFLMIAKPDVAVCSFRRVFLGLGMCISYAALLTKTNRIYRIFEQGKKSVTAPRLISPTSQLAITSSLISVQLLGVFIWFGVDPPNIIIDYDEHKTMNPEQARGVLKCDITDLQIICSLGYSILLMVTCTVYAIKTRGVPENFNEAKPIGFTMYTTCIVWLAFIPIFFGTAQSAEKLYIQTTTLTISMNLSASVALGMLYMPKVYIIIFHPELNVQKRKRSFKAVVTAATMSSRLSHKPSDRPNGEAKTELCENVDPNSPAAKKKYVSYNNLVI

pEC50 [1] | pKi [3] | pEC50 [4] | pEC50 [5] | Activity [6] | Activity [7] | Activity [8] | Activity [9] | Activity [10] | Activity [11] | Activity [12] | Activity [13] | Compound | also measured
– | – | – | – | inactive | inactive | inactive | inactive | inactive | inactive | inactive | inactive | N[C@@]1(C(=O)O)C[S+]([O-])[C@H]2[C@H](C(=O)O)[C@H]21 (stereo in doubt; (+)-11) [listing 1 of 2 here] | Activity (Rattus norvegicus [14]): Active
8.85 | 9.77 | 10.05 | 5.51 | – | – | – | – | – | – | – | – | N[C@@]1(C(=O)O)C[S+]([O-])[C@H]2[C@H](C(=O)O)[C@H]21 (stereo in doubt; (+)-11) [listing 2 of 2 here] | Cp (Rattus norvegicus [15]): 7.495 µg/mL; Cp (Rattus norvegicus [16]): 3.244 µg/mL; Cp (Rattus norvegicus [17]): 2.895 µg/mL; Cp (Rattus norvegicus [18]): 0.699 µg/mL; Cp (Rattus norvegicus [19]): 0.726 µg/mL; Cp (Rattus norvegicus [20]): 0.311 µg/mL; concentration at 8 h [21]: 0.202 µg/mL; concentration at 16 h [22]: 0.034 µg/mL; concentration at 24 h [23]: 0.003 µg/mL; Activity (Rattus norvegicus [24]): 98%; Activity (Rattus norvegicus [25]): 98%; ED50 (Rattus norvegicus [26]): 2.3 mg/kg; AUC(0-t) at 24 h [27]: 13 µg·h/mL; AUC (Rattus norvegicus [28]): 13 µg·h/mL; Cmax (Rattus norvegicus [29]): 29 µg/mL; Cmax (Rattus norvegicus [30]): 7.5 µg/mL; Tmax [31]: 0 h; Tmax [32]: 30 min; bioavailability [33]: 100%

More lines, now with the values behind:

Compound | pEC50 [1] | pKi [3] | pEC50 [4] | pEC50 [5] | Activity [6] | Activity [7] | Activity [8] | Activity [9] | Activity [10] | Activity [11] | Activity [12] | Activity [13] | also measured
N[C@@]1(C(=O)O)C[S+]([O-])[C@H]2[C@H](C(=O)O)[C@H]21 (stereo in doubt; (-)-10) | 6.68 | 6.35 | 7.74 | < 4.00 | – | – | – | – | – | – | – | – | pKi [2]: 6.29
N[C@@]1(C(=O)O)CO[C@H]2[C@H](C(=O)O)[C@H]21 | – | – | – | – | inactive | inactive | inactive | inactive | inactive | inactive | inactive | inactive | –
N[C@@]1(C(=O)O)C[S+]([O-])[C@H]2[C@H](C(=O)O)[C@H]21 (stereo in doubt; (-)-11) | – | – | – | – | – | – | – | – | inactive | inactive | inactive | inactive | –
